Measured values: ChEMBL document CHEMBL2390837, “Synthesis, cytotoxic activity and DNA-interaction studies of novel anthraquinone-thiosemicarbazones with tautomerizable methylene group” (Eur J Med Chem, 2013)
Active and inactive are the calls of the source. The rule behind the calls is not given here.

Key:
[1] = tested on: Escherichia coli; assay: Induction of Escherichia coli XL1 blue pUC18 DNA cleavage assessed as conversion of supercoiled DNA to relaxed circular DNA at 1:2 compound to iron molar ratio after 90 mins by agarose gel electrophoresis in presence of Fe3+
Procedure, shortened: (§1)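 AQ-thiosemicarbazone (4 μL of 10 mM) preincubated 60 min at 37 °C in bicarbonate buffer with 2 μL of FeSO₄ or FeCl₃ (20 mM or 40 mM stock). pUC18 (2 μL) then added and incubated a further 90 min. Products run on 1% agarose in TAE at 80 V and stained with ethidium bromide (0.5 µg/mL).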

[2] = tested on: Escherichia coli; assay: Induction of Escherichia coli XL1 blue pUC18 DNA cleavage assessed as conversion of supercoiled DNA to relaxed circular DNA at 1:1 compound to iron molar ratio after 90 mins by agarose gel electrophoresis in presence of Fe3+; procedure, shortened: as §1
[3] = tested on: Escherichia coli; assay: Induction of Escherichia coli XL1 blue pUC18 DNA cleavage assessed as conversion of supercoiled DNA to relaxed circular DNA at 1:2 compound to iron molar ratio after 90 mins by agarose gel electrophoresis in presence of Fe2+; procedure, shortened: as §1
[4] = tested on: Escherichia coli; assay: Induction of Escherichia coli XL1 blue pUC18 DNA cleavage assessed as conversion of supercoiled DNA to relaxed circular DNA at 1:1 compound to iron molar ratio after 90 mins by agarose gel electrophoresis in presence of Fe2+; procedure, shortened: as §1
[5] = tested on: Escherichia coli; assay: Induction of Escherichia coli XL1 blue pUC18 DNA cleavage assessed as conversion of supercoiled DNA to relaxed circular DNA at 2 mM after 90 mins by agarose gel electrophoresis
Procedure, shortened: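 Supercoiled pUC18 (262 ng, from E. coli XL1 blue) incubated with 2 mM compound in 20 μL of 40 mM bicarbonate buffer pH 8.4 at 37 °C for 90 min. Reaction stopped with loading buffer. Analyzed on 1% agarose in TAE pH 8.24 at 80 V and stained with ethidium bromide (0.5 µg/mL).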

[6] = tested on: DNA; assay: Binding affinity to calf thymus DNA at 20 to 80 uM after 1.5 hrs by UV-vis spectrophotometric analysis; assay type: nucleic-acid assay; settings: Bos taurus
Procedure, shortened: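 UV–Vis spectra (200–800 nm, 1 cm cells) of compound at 20, 40, 60 or 80 μM, with or without 0.12 mM CT-DNA. CT-DNA was dissolved in 10 mM Tris-HCl pH 7.9. Mixtures were in 40 mM bicarbonate buffer pH 8.4, incubated 1.5 h at 37 °C with occasional vortexing.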

[7] = tested on: Radical scavenging activity; assay: Antioxidant activity assessed as DPPH radical scavenging activity after 30 mins by spectrophotometric analysis; assay type: functional
Procedure, shortened: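 Test solutions at 8–1000 μM in methanol mixed 1:1 by volume with 200 μM DPPH in methanol, kept 30 min in the dark at room temperature. Absorbance read at 517 nm against blanks without DPPH. Percent scavenging = (A_DPPH − A_sample)/A_DPPH × 100. IC50 (concentration halving DPPH absorbance) read from a plot of % versus concentration. Ascorbic acid and BHT used as standards.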

[8] = tested on: HeLa; assay: Induction of apoptosis in human HeLa cells at IC90 after 24 hrs by propidium iodide staining-based FACS flow cytometric analysis in presence of caspase-9 inhibitor Z-LEHD-FMK; assay type: functional, cell-based
[9] = tested on: HeLa; assay: Induction of apoptosis in human HeLa cells at IC90 after 24 hrs by propidium iodide staining-based FACS flow cytometric analysis in presence of caspase-8 inhibitor Z-IETD-FMK; assay type: functional, cell-based
[10] = tested on: HeLa; assay: Induction of apoptosis in human HeLa cells at IC90 after 24 hrs by propidium iodide staining-based FACS flow cytometric analysis in presence of caspase-3 inhibitor Z-DEVD-FMK; assay type: functional, cell-based
[11] = tested on: HeLa; assay: Cell cycle arrest in human HeLa cells assessed as accumulation at subG1 phase after 24 hrs by propidium iodide staining-based FACS flow cytometric analysis; assay type: functional
[12] = tested on: HeLa; assay: Cell cycle arrest in human HeLa cells assessed as accumulation at G2/M phase at 2 times IC50 after 24 hrs by propidium iodide staining-based FACS flow cytometric analysis (reference value: 21.66%); assay type: functional
[13] = tested on: HeLa; assay: Cell cycle arrest in human HeLa cells assessed as accumulation at S phase at 2 times IC50 after 24 hrs by propidium iodide staining-based FACS flow cytometric analysis (reference value: 16.22%); assay type: functional
[14] = tested on: HeLa; assay: Cell cycle arrest in human HeLa cells assessed as accumulation at G1 phase at 2 times IC50 after 24 hrs by propidium iodide staining-based FACS flow cytometric analysis (reference value: 51.97%); assay type: functional
[15] = tested on: HeLa; assay: Cell cycle arrest in human HeLa cells assessed as accumulation at subG1 phase at 2 times IC50 after 24 hrs by propidium iodide staining-based FACS flow cytometric analysis (reference value: 9.10%); assay type: functional
[16] = tested on: HeLa; assay: Cell cycle arrest in human HeLa cells assessed as accumulation at G2/M phase at IC50 after 24 hrs by propidium iodide staining-based FACS flow cytometric analysis (reference value: 21.66%); assay type: functional
[17] = tested on: HeLa; assay: Cell cycle arrest in human HeLa cells assessed as accumulation at S phase at IC50 after 24 hrs by propidium iodide staining-based FACS flow cytometric analysis (reference value: 16.22%); assay type: functional
[18] = tested on: HeLa; assay: Cell cycle arrest in human HeLa cells assessed as accumulation at G1 phase at IC50 after 24 hrs by propidium iodide staining-based FACS flow cytometric analysis (reference value: 51.97%); assay type: functional
[19] = tested on: HeLa; assay: Cell cycle arrest in human HeLa cells assessed as accumulation at subG1 phase at IC50 after 24 hrs by propidium iodide staining-based FACS flow cytometric analysis (reference value: 9.10%); assay type: functional
[20] = tested on: MRC5; assay: Cytotoxicity against human MRC5 cells after 72 hrs by MTT assay; assay type: cell-based; settings: MRC5, 72 h
Procedure, shortened: (§2)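 Cells seeded in 96-well plates: HeLa 2000, MDA-MB-361 7000, MDA-MB-453 3000, K562, A549 and MRC-5 5000 per well. Compounds added at 5–100 μM (final), DMSO ≤0.5%, in RPMI-1640 with 10% FBS. Added after 24 h, except K562 at 2 h after seeding. Exposure 72 h, then MTT 4 h at 37 °C, SDS solubilization, A570 read. IC50 is the mean ± SD of three independent experiments.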

[21] = tested on: A549; assay: Cytotoxicity against human A549 cells after 72 hrs by MTT assay; assay type: functional, cell-based; settings: A549, 72 h; procedure, shortened: as §2
[22] = tested on: K562; assay: Cytotoxicity against human K562 cells after 72 hrs by MTT assay; assay type: functional, cell-based; settings: K562, 72 h; procedure, shortened: as §2
[23] = tested on: MDA-MB-361; assay: Cytotoxicity against human MDA-MB-361 cells after 72 hrs by MTT assay; assay type: functional, cell-based; settings: MDA-MB-361, 72 h; procedure, shortened: as §2
[24] = tested on: MDA-MB-453; assay: Cytotoxicity against human MDA-MB-453 cells after 72 hrs by MTT assay; assay type: functional, cell-based; settings: MDA-MB-453, 72 h; procedure, shortened: as §2
[25] = tested on: HeLa; assay: Cytotoxicity against human HeLa cells after 72 hrs by MTT assay; assay type: functional, cell-based; procedure, shortened: as §2

`CCCCCCNC(=S)N/N=C(/CC(=O)c1cccc2c1C(=O)c1ccccc1C2=O)C(=O)OCC` was tested. Which Activity [1] did it give?
The Activity was “inactive”.

What about the Activity [2] of the same molecule?
The Activity was “inactive”.

And the Activity [3]?
Its Activity is “Active”.

And the Activity [4]?
Its Activity is “inactive”.

And the Activity [5]?
Its Activity is “inactive”.

What about the Activity [6] of the same molecule?
Its Activity is “Active”.

What about the IC50 [7] of the same molecule?
The IC50 was 26.1 µM.

And the Activity [8]?
Its Activity is “Active”.

What about the Activity [9] of the same molecule?
Its Activity is “Active”.

What about the Activity [10] of the same molecule?
The Activity was “Active”.

And the Activity [11]?
The Activity was “Dose-dependent effect”.

What about the Activity [12] of the same molecule?
Its Activity is 3.84%.

What about the Activity [13] of the same molecule?
The Activity was 17.17%.

What about the Activity [14] of the same molecule?
The Activity was 36.66%.

What about the Activity [15] of the same molecule?
The Activity was 37.32%.

And the Activity [16]?
Its Activity is 19.83%.

What about the Activity [17] of the same molecule?
The Activity was 14.62%.

And the Activity [18]?
The Activity was 37.89%.

And the Activity [19]?
The Activity was 25.02%.

What about the IC50 [20] of the same molecule?
Its IC50 is 42.1 µM.

And the IC50 [21]?
Its IC50 is 43.6 µM.

What about the IC50 [22] of the same molecule?
The IC50 was 5.86 µM.

And the IC50 [23]?
Its IC50 is 4.45 µM.

What about the IC50 [24] of the same molecule?
The IC50 was 19.6 µM.

What about the IC50 [25] of the same molecule?
Its IC50 is 7.66 µM.
